Target: T1, Adenosine receptor A3 (Homo sapiens) (UniProt P0DMS8)
T1 sequence (whole entry): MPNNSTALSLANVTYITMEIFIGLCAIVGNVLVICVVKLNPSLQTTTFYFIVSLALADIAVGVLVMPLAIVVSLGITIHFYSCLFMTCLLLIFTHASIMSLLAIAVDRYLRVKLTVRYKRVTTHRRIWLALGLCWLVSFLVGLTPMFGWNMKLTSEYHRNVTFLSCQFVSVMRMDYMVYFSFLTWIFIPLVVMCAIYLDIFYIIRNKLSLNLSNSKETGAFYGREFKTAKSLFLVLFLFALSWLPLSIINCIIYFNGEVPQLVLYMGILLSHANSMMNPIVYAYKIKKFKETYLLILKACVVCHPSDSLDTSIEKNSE
Assay: Displacement of [125I]AB-MECA from human A3 adenosine receptor expressed in CHO cells at 1 uM after 60 mins by scintillation counting analysis
Assay type: cell-based
Outline: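 Human A3 CHO membranes (50 μg protein) incubated with 0.5 nM [125I]AB-MECA in 50 mM Tris-HCl, 10 mM MgCl2, 1 mM EDTA, pH 7.4, for 60 min at 37 °C. Nonspecific binding defined with 1 μM AB-MECA. Filtration then counting. Output is % inhibition at 1 μM.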

Compared with `COc1ccc(-n2cc3nc(C)nc(NC(=O)Nc4ccccc4)c3n2)cc1`, `COc1ccc(-n2cc3nc(C)nc(NC(=O)NCc4ccccc4)c3n2)cc1` is higher in inhibition: 1% for the first, 6% for the second.

Compared with `COc1ccc(-n2cc3nc(Cc4ccccc4)nc(N)c3n2)cc1`, `COc1ccc(-n2cc3nc(C)nc(N)c3n2)cc1` is lower in inhibition: 45% for the first, 38% for the second.

First: Cc1nc(NC(=O)Nc2ccccc2)c2nn(-c3ccccc3)cc2n1
Second: Cc1nc(NC(=O)NCc2ccccc2)c2nn(-c3ccccc3)cc2n1
The inhibition of the first is higher: 30% for the first, 1% for the second.

Target: T2, Adenosine receptor A3 (Homo sapiens, UniProt P0DMS8)
T2 sequence (P0DMS8 whole entry): T1 sequence (whole entry)
Assay: Displacement of [125I]AB-MECA from human A3 adenosine receptor expressed in CHO cells after 60 mins by scintillation counting analysis
Assay type: cell-based

First: COc1ccc(-n2cc3nc(C)nc(NC(C)=O)c3n2)cc1
Second: COc1ccc(-n2cc3nc(C)nc(NC(=O)c4ccco4)c3n2)cc1
The Ki of the first is 2.2-fold higher: 100 nM for the first, 45 nM for the second.

Compared with `O=C(Nc1nc(-c2ccccc2)nc2cn(-c3ccccc3)nc12)c1cccnc1`, `O=C(Nc1nc(-c2ccccc2)nc2cn(-c3ccccc3)nc12)c1ccccc1` is 6.2-fold higher in Ki: 3.2 nM for the first, 20 nM for the second.

Compared with `COc1ccc(-n2cc3nc(C)nc(NC(=O)c4ccccc4)c3n2)cc1`, `COc1ccc(-n2cc3nc(C)nc(NC(=O)Cc4ccccc4)c3n2)cc1` is 15-fold higher in Ki: 35 nM for the first, 520 nM for the second.

Compared with `COc1ccc(-n2cc3nc(-c4ccccc4)nc(NC(C)=O)c3n2)cc1`, `Cc1nc(N(C(=O)c2ccccc2)C(=O)c2ccccc2)c2nn(-c3ccccc3)cc2n1` is 3-fold lower in Ki: 98 nM for the first, 33 nM for the second.

Compound `Cc1nc(N(C(=O)c2ccco2)C(=O)c2ccco2)c2nn(-c3ccccc3)cc2n1` has a Ki of 33 nM.

Target: T3, Adenosine receptor A2b (Homo sapiens) (UniProt P29275)
T3 sequence (whole entry): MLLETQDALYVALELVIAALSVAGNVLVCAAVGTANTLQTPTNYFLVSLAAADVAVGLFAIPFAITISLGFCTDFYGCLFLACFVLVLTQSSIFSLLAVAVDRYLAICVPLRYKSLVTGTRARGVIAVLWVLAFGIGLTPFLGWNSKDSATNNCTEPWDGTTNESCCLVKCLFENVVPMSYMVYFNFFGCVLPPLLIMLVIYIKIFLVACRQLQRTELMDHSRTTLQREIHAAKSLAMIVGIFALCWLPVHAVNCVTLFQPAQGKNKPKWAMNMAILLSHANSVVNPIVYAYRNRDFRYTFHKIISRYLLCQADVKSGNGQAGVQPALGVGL
Assay: Inhibition of human A2B adenosine receptor transfected in CHO cells assessed as inhibition of NECA-induced cyclic AMP production at 1 uM after 10 mins by competitive protein binding assay
Assay type: cell-based
Outline: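 Human A2B CHO cells (1 × 10⁶/assay) preincubated 10 min at 37 °C in buffer with adenosine deaminase (2 IU/mL) and Ro 20-1724. Antagonist inhibition of 200 nM NECA-stimulated cAMP measured; reaction stopped with TCA. cAMP quantified by [3H]cAMP competition with adrenal binding protein. IC50 by sigmoid fit, mean SEM of four experiments; % inhibition at 1 μM.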

Going from `COc1ccc(-n2cc3nc(C)nc(NC(C)=O)c3n2)cc1` to `COc1ccc(-n2cc3nc(C)nc(NC(=O)c4ccco4)c3n2)cc1`, the inhibition falls from 30% to 1%.

First: O=C(Nc1nc(-c2ccccc2)nc2cn(-c3ccccc3)nc12)c1cccnc1
Second: O=C(Nc1nc(-c2ccccc2)nc2cn(-c3ccccc3)nc12)c1ccccc1
The inhibition of the first is lower: 1% for the first, 2% for the second.

Compared with `COc1ccc(-n2cc3nc(C)nc(NC(=O)Nc4ccccc4)c3n2)cc1`, `COc1ccc(-n2cc3nc(C)nc(NC(=O)NCc4ccccc4)c3n2)cc1` is lower in inhibition: 13% for the first, 1% for the second.

Going from `COc1ccc(-n2cc3nc(C)nc(NC(=O)c4ccccc4)c3n2)cc1` to `COc1ccc(-n2cc3nc(C)nc(NC(=O)Cc4ccccc4)c3n2)cc1`, the inhibition rises from 1% to 11%.

Going from `COc1ccc(-n2cc3nc(-c4ccccc4)nc(NC(C)=O)c3n2)cc1` to `COc1ccc(-n2cc3nc(Cc4ccccc4)nc(N)c3n2)cc1`, the inhibition rises from 1% to 33%.

First: Cc1nc(N(C(=O)c2ccccc2)C(=O)c2ccccc2)c2nn(-c3ccccc3)cc2n1
Second: Cc1nc(N(C(=O)c2ccco2)C(=O)c2ccco2)c2nn(-c3ccccc3)cc2n1
The inhibition of the first is higher: 5% for the first, 1% for the second.

Going from `Cc1nc(NC(=O)Nc2ccccc2)c2nn(-c3ccccc3)cc2n1` to `Cc1nc(NC(=O)NCc2ccccc2)c2nn(-c3ccccc3)cc2n1`, the inhibition rises from 1% to 10%.

`COc1ccc(-n2cc3nc(C)nc(N)c3n2)cc1` showed an inhibition of 2%.

Target: T2, Adenosine receptor A3
Assay: Inhibition of human A3 adenosine receptor transfected in CHO cells assessed as inhibition of forskolin-induced cyclic AMP production after 10 mins by competitive protein binding assay in presence of CI-IB-MECA
Assay type: functional, cell-based
Outline: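 Human A3 CHO cells (1 × 10⁶/assay) preincubated 10 min at 37 °C with adenosine deaminase and Ro 20-1724. Antagonist potency measured against 100 nM Cl-IB-MECA-mediated inhibition of 1 μM forskolin-stimulated cAMP. cAMP quantified by [3H]cAMP competition binding. IC50 by sigmoid regression, mean SEM of four experiments.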

Compared with `COc1ccc(-n2cc3nc(C)nc(NC(=O)c4ccccc4)c3n2)cc1`, `O=C(Nc1nc(-c2ccccc2)nc2cn(-c3ccccc3)nc12)c1ccccc1` is 2-fold lower in IC50: 128 nM for the first, 65 nM for the second. The second is the more potent here.

In the case of `Cc1nc(N(C(=O)c2ccccc2)C(=O)c2ccccc2)c2nn(-c3ccccc3)cc2n1`, the IC50 is reported as 115 nM.

Target: Adenosine receptor A2a (Homo sapiens, UniProt P29274)
Sequence (P29274 whole entry): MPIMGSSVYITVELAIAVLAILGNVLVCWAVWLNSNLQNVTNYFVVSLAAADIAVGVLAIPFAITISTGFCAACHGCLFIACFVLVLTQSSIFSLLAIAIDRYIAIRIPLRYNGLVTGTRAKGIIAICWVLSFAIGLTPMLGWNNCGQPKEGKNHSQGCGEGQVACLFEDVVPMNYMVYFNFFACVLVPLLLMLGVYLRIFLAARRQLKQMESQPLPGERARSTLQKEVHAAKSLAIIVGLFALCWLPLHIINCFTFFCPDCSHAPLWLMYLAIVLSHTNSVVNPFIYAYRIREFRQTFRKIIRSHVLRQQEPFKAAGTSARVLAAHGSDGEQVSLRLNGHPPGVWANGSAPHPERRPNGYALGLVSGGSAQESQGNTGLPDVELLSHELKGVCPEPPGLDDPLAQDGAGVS
Assay: Displacement of [3H]ZM241385 from human A2A adenosine receptor expressed in CHO cells at 1 uM after 60 mins by scintillation counting analysis
Assay type: cell-based
Outline: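 Human A2A CHO membranes (50 μg protein) incubated with 1 nM [3H]ZM-241385 in 50 mM Tris-HCl, 10 mM MgCl2, pH 7.4, for 60 min at 4 °C, using 6–8 concentrations or 1 μM for % inhibition. Nonspecific binding defined with 1 μM ZM-241385. Ki via Cheng–Prusoff, mean SEM of four assays in duplicate.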

Compared with `COc1ccc(-n2cc3nc(C)nc(NC(C)=O)c3n2)cc1`, `COc1ccc(-n2cc3nc(C)nc(NC(=O)c4ccco4)c3n2)cc1` is lower in inhibition: 30% for the first, 6% for the second.

Compared with `O=C(Nc1nc(-c2ccccc2)nc2cn(-c3ccccc3)nc12)c1cccnc1`, `O=C(Nc1nc(-c2ccccc2)nc2cn(-c3ccccc3)nc12)c1ccccc1` is higher in inhibition: 1% for the first, 5% for the second.

Going from `COc1ccc(-n2cc3nc(C)nc(NC(=O)Nc4ccccc4)c3n2)cc1` to `COc1ccc(-n2cc3nc(C)nc(NC(=O)NCc4ccccc4)c3n2)cc1`, the inhibition falls from 13% to 7%.

First: COc1ccc(-n2cc3nc(C)nc(NC(=O)c4ccccc4)c3n2)cc1
Second: COc1ccc(-n2cc3nc(C)nc(NC(=O)Cc4ccccc4)c3n2)cc1
The inhibition of the first is lower: 7% for the first, 11% for the second.

First: COc1ccc(-n2cc3nc(-c4ccccc4)nc(NC(C)=O)c3n2)cc1
Second: COc1ccc(-n2cc3nc(Cc4ccccc4)nc(N)c3n2)cc1
The inhibition of the first is lower: 11% for the first, 37% for the second.

`Cc1nc(N(C(=O)c2ccccc2)C(=O)c2ccccc2)c2nn(-c3ccccc3)cc2n1` and `Cc1nc(N(C(=O)c2ccco2)C(=O)c2ccco2)c2nn(-c3ccccc3)cc2n1` are the same in inhibition: 1% for the first, 1% for the second.

Compared with `Cc1nc(NC(=O)Nc2ccccc2)c2nn(-c3ccccc3)cc2n1`, `Cc1nc(NC(=O)NCc2ccccc2)c2nn(-c3ccccc3)cc2n1` is higher in inhibition: 1% for the first, 7% for the second.

Work on `COc1ccc(-n2cc3nc(C)nc(N)c3n2)cc1` yielded an inhibition of 1%.

Target: T4, Adenosine receptor A1 (Homo sapiens) (UniProt P30542)
T4 sequence (whole entry): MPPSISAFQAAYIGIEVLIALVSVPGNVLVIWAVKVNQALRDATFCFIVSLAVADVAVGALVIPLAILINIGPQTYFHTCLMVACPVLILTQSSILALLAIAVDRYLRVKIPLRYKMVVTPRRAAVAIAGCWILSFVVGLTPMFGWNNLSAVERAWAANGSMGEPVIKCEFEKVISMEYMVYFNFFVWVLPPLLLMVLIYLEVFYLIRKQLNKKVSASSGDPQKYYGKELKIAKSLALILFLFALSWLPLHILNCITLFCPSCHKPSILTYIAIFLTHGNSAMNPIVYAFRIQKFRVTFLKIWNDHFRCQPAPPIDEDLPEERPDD
Assay: Displacement of [3H]DPCPX from human A1 adenosine receptor expressed in CHO cells at 1 uM after 120 mins by scintillation counting analysis
Assay type: cell-based

Compared with `COc1ccc(-n2cc3nc(C)nc(NC(C)=O)c3n2)cc1`, `COc1ccc(-n2cc3nc(C)nc(NC(=O)c4ccco4)c3n2)cc1` is lower in inhibition: 30% for the first, 6% for the second.

Compared with `O=C(Nc1nc(-c2ccccc2)nc2cn(-c3ccccc3)nc12)c1cccnc1`, `O=C(Nc1nc(-c2ccccc2)nc2cn(-c3ccccc3)nc12)c1ccccc1` is higher in inhibition: 1% for the first, 5% for the second.

Compared with `COc1ccc(-n2cc3nc(C)nc(NC(=O)Nc4ccccc4)c3n2)cc1`, `COc1ccc(-n2cc3nc(C)nc(NC(=O)NCc4ccccc4)c3n2)cc1` is higher in inhibition: 5% for the first, 8% for the second.

First: COc1ccc(-n2cc3nc(C)nc(NC(=O)c4ccccc4)c3n2)cc1
Second: COc1ccc(-n2cc3nc(C)nc(NC(=O)Cc4ccccc4)c3n2)cc1
The inhibition of the first is lower: 1% for the first, 9% for the second.

Going from `COc1ccc(-n2cc3nc(-c4ccccc4)nc(NC(C)=O)c3n2)cc1` to `COc1ccc(-n2cc3nc(Cc4ccccc4)nc(N)c3n2)cc1`, the inhibition rises from 1% to 40%.

Compared with `Cc1nc(N(C(=O)c2ccccc2)C(=O)c2ccccc2)c2nn(-c3ccccc3)cc2n1`, `Cc1nc(N(C(=O)c2ccco2)C(=O)c2ccco2)c2nn(-c3ccccc3)cc2n1` is lower in inhibition: 6% for the first, 4% for the second.

Going from `Cc1nc(NC(=O)Nc2ccccc2)c2nn(-c3ccccc3)cc2n1` to `Cc1nc(NC(=O)NCc2ccccc2)c2nn(-c3ccccc3)cc2n1`, the inhibition rises from 1% to 26%.

`COc1ccc(-n2cc3nc(C)nc(N)c3n2)cc1` was tested, and the inhibition was 30%.

Source: ChEMBL document CHEMBL2321860, “2-Arylpyrazolo[4,3-d]pyrimidin-7-amino derivatives as new potent and selective human A3 adenosine receptor antagonists. Molecular modeling studies and pharmacological evaluation” (J Med Chem, 2013)
